Test results from ChEMBL document CHEMBL4152207, “Discovery of potent and selective BRD4 inhibitors capable of blocking TLR3-induced acute airway inflammation” (Eur J Med Chem, 2018).
Activity calls are given as the source filed them. The calls are words filed in the database; no cut-off is given here.

Assays:
[1] = target: Beta-1 adrenergic receptor (Homo sapiens) (UniProt P08588); test: Displacement of [3H](-)CGP 12177 from human beta1 adrenoceptor at 10 uM after 60 mins by scintillation counting analysis relative to control
Mus musculus [2] = test: (§1) Anti-inflammatory activity in poly(I:C)-induced airway inflammation C57BL/6 mouse model assessed as reduction in neutrophils recruitment into bronchoalveolar lavage fluid at 10 mg/kg, ip administered 1 day prior to poly(I:C) stimulation and redosed on day 2 followed by poly(I:C) stimulation by trypan blue staining-based hemocytometric analysis; format: functional, organism-based
[3] = target: 5-hydroxytryptamine receptor 1A (Homo sapiens) (UniProt P08908); test: Displacement of [3H]8-OH-DPAT from recombinant human 5-HT1A receptor at 10 uM after 60 mins by scintillation counting analysis relative to control
Mus musculus [4] = test: Toxicity in mouse assessed as effect on platelet level at 1 to 50 mg/kg, ip dosed daily for 1 month; format: organism-based; conditions: in vivo
[5] = target: Alpha-1A adrenergic receptor (Homo sapiens) (UniProt P35348); test: Displacement of [3H]prazosin from human recombinant adrenergic alpha1A receptor at 10 uM after 120 mins by scintillation counting analysis relative to control
Alpha-1A adrenergic receptor (Homo sapiens), sequence (P35348 whole entry): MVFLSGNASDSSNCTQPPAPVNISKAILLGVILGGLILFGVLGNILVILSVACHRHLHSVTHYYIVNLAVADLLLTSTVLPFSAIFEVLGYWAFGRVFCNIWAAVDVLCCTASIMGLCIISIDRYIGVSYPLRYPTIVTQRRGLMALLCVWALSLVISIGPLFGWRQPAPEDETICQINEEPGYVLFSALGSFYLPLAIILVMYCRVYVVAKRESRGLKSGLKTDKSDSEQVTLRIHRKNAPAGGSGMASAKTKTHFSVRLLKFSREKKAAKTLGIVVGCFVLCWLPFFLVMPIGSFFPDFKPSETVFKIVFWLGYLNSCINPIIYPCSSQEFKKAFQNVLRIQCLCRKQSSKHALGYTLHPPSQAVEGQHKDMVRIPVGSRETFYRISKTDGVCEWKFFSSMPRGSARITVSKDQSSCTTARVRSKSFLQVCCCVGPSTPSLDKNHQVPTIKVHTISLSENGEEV

[6] = target: Glucocorticoid receptor (Homo sapiens) (UniProt P04150); test: Displacement of [3H]dexamethasone from human GR at 10 uM after 360 mins by scintillation counting analysis relative to control
[7] = target: Inhibitor of nuclear factor kappa-B kinase subunit alpha (Homo sapiens) (UniProt O15111); test: Inhibition of human recombinant IKKalpha using Ulight-IkappaB-alpha as substrate after 30 mins relative to control; design: scale not given: the % may be the effect or the level left
[8] = target: D(1A) dopamine receptor (Homo sapiens) (UniProt P21728); test: Displacement of [3H]-SCH 23390 from human recombinant dopamine D1 receptor at 10 uM after 60 mins by scintillation counting analysis relative to control
D(1A) dopamine receptor (Homo sapiens), sequence (P21728 whole entry): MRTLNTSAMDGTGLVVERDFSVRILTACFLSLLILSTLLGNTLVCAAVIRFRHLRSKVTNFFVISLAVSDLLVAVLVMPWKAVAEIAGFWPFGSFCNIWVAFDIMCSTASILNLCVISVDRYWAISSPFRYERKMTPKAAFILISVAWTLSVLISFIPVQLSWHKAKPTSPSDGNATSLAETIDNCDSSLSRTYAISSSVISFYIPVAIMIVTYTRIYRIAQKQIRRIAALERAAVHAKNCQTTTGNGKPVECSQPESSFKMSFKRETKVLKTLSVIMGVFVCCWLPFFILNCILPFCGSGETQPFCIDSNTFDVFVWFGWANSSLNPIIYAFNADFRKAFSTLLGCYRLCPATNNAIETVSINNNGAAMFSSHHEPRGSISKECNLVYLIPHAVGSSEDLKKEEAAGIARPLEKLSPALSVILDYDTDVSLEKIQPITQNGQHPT

[9] = target: D(2) dopamine receptor (Homo sapiens) (UniProt P14416); test: Displacement of [3H]7-OH-DPAT from human recombinant dopamine D2S receptor at 10 uM after 60 mins by scintillation counting analysis relative to control
D(2) dopamine receptor (Homo sapiens), sequence (P14416 whole entry): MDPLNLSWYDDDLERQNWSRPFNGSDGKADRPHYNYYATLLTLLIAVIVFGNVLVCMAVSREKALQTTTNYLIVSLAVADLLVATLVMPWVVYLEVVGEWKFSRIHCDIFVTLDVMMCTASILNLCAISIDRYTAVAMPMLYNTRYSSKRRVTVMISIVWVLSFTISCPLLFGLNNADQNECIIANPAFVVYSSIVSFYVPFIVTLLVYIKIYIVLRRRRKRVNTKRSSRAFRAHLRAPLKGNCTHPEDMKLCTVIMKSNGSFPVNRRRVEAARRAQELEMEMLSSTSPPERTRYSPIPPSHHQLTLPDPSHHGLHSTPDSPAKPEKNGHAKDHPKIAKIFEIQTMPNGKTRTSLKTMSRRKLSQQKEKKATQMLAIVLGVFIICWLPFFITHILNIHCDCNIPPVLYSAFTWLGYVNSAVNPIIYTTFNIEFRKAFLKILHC

[10] = target: Histamine H2 receptor (Homo sapiens) (UniProt P25021); test: Displacement of [125I]APT from human recombinant histamine H2 receptor at 10 uM after 120 mins by scintillation counting analysis relative to control
Histamine H2 receptor (Homo sapiens), sequence (P25021 whole entry): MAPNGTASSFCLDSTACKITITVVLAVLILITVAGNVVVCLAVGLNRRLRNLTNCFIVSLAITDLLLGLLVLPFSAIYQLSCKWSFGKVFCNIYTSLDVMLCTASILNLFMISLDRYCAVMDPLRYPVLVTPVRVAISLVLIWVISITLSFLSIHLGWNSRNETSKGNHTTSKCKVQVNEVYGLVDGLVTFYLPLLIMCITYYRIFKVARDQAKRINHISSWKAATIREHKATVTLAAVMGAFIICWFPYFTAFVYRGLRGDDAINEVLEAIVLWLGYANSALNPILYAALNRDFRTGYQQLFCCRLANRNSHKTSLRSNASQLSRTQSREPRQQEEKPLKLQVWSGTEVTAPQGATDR

[11] = target: Muscarinic acetylcholine receptor M2 (Homo sapiens) (UniProt P08172); test: Displacement of [3H]AF-DX 384 from human recombinant M2 receptor at 10 uM after 60 mins by scintillation counting analysis relative to control
Muscarinic acetylcholine receptor M2 (Homo sapiens), sequence (P08172 whole entry): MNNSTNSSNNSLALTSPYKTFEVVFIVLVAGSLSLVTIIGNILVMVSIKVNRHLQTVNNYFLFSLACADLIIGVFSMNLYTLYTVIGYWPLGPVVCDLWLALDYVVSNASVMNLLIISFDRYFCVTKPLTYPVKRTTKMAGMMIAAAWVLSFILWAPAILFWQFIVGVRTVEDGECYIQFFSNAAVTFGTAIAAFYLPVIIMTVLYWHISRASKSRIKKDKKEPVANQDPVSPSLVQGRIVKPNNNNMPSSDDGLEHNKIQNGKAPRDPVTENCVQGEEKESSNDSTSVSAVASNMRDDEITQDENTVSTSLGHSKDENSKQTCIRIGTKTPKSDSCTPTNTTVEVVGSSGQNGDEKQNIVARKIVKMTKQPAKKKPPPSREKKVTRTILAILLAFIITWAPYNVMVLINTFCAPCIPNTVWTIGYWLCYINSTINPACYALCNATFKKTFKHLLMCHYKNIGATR

Mus musculus [12] = test: Hepatotoxicity in mouse assessed as effect on globulin level at 1 to 50 mg/kg, ip dosed daily for 1 month; format: toxicity, organism-based; conditions: in vivo
How it was run: (§2)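 Groups of n = 5 mice were dosed daily at 1-50 mg/kg for one month. Liver function markers (albumin, globulin, ALK, ALT) were measured alongside body weight, blood counts and renal markers.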

[13] = target: Mu-type opioid receptor (Homo sapiens) (UniProt P35372); test: Displacement of [3H]DAMGO from human recombinant mu opioid receptor at 10 uM after 120 mins by scintillation counting analysis relative to control
[14] = target: Kappa-type opioid receptor (Homo sapiens) (UniProt P41145); test: Displacement of [3H]U69593 from human kappa opioid receptor at 10 uM after 60 mins by scintillation counting analysis relative to control
[15] = Half life in rat at 10 mg/kg, iv; format: ADME, organism-based; conditions: in vivo
[16] = Volume of distribution at steady state in rat at 10 mg/kg, iv; format: ADME, organism-based; conditions: in vivo, read-out: Vdss
[17] = target: Sodium-dependent serotonin transporter (Homo sapiens) (UniProt P31645); test: Binding affinity to human serotonin transporter at 10 uM by antagonist radioligand assay relative to control; design: scale not given: the % may be the effect or the level left
[18] = target: Delta-type opioid receptor (Homo sapiens) (UniProt P41143); test: Displacement of [3H]DADLE from human recombinant delta opioid receptor after 60 mins by scintillation counting analysis relative to control
Delta-type opioid receptor (Homo sapiens), sequence (P41143 whole entry): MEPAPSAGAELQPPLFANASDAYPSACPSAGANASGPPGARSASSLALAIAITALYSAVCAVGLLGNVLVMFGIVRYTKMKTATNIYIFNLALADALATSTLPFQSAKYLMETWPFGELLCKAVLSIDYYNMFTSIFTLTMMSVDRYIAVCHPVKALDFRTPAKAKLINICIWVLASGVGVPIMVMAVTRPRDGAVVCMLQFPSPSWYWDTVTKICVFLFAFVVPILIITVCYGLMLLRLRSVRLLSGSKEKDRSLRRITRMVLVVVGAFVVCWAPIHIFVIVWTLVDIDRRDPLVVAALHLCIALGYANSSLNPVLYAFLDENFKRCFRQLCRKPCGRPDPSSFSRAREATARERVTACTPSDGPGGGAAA

[19] = Cmax in rat at 20 mg/kg, po; format: ADME, organism-based; design: dose 20 mg/kg, route oral; conditions: in vivo
[20] = target: 5-hydroxytryptamine receptor 3A (Homo sapiens) (UniProt P46098); test: Displacement of [3H]BRL 43694 from human recombinant 5-HT3 receptor at 10 uM after 120 mins by scintillation counting analysis relative to control
Mus musculus [21] = test: Hepatotoxicity in mouse assessed as effect on ALKP level at 1 to 50 mg/kg, ip dosed daily for 1 month; format: toxicity, organism-based; conditions: in vivo; how it was run: as §2
Rattus norvegicus = species on record: Rattus norvegicus; test: Displacement of [125I]alpha-dendrotoxin from rat Voltage-gated potassium channel at 10 uM after 60 mins by scintillation counting analysis relative to control
How it was run: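 Run within a commercial off-target panel of receptors and enzymes, with compound tested at a single concentration of 10 μM.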

Mus musculus [22] = test: Anti-inflammatory activity in poly(I:C)-induced airway inflammation C57BL/6 mouse model assessed as reduction in mCIG5 expression in lung at 10 mg/kg, ip administered 1 day prior to poly(I:C) stimulation and redosed on day 2 followed by poly(I:C) stimulation; format: functional, organism-based
How it was run: (§3)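 Male C57BL/6J mice, 12 weeks old, were given 10 mg/kg i.p. one day before stimulation. The next day they got a second dose, immediately followed by intranasal poly(I:C) (300 μg in 50 μL PBS) or PBS alone. Compound was taken up in DMSO and diluted in 10% hydroxypropyl β-cyclodextrin in PBS. Mice were euthanized one day later and lung tissue was collected for cytokine expression.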

Mus musculus [23] = test: as §1, with “total cells in” for “neutrophils recruitment into”; format: functional, organism-based
Mus musculus [24] = test: Hepatotoxicity in mouse at 1 to 50 mg/kg, ip dosed daily for 1 month by histological analysis; format: toxicity, organism-based; conditions: in vivo
[25] = target: Cav1.2 (L-type calcium channel) (Rattus norvegicus, UniProt P22002); test: Displacement of [3H]nitrendipine from rat Cav1.2 (L-type) at 10 uM after 90 mins by scintillation counting analysis relative to control; conditions: probe [3H]nitrendipine, read-out: Activity
[26] = target: Cannabinoid receptor 2 (Homo sapiens) (UniProt P34972); test: Displacement of [3H]WIN 55212-2 from human recombinant CB2 receptor at 10 uM after 120 mins by scintillation counting analysis relative to control
Cannabinoid receptor 2 (Homo sapiens), sequence (P34972 whole entry): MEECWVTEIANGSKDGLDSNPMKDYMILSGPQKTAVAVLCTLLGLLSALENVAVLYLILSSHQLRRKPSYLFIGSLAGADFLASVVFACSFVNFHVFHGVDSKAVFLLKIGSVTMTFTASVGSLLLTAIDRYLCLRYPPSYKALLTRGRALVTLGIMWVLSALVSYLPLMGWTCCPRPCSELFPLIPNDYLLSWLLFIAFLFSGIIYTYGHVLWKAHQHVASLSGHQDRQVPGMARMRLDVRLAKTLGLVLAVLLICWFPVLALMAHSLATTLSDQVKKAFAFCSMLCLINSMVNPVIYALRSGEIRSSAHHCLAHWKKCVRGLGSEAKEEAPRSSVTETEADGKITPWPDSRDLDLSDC

[27] = target: 5-hydroxytryptamine receptor 1B (Homo sapiens) (UniProt P28222); test: Displacement of [125I]-CYP from human 5-HT1B receptor at 10 uM after 120 mins by scintillation counting analysis relative to control
5-hydroxytryptamine receptor 1B (Homo sapiens), sequence (P28222 whole entry): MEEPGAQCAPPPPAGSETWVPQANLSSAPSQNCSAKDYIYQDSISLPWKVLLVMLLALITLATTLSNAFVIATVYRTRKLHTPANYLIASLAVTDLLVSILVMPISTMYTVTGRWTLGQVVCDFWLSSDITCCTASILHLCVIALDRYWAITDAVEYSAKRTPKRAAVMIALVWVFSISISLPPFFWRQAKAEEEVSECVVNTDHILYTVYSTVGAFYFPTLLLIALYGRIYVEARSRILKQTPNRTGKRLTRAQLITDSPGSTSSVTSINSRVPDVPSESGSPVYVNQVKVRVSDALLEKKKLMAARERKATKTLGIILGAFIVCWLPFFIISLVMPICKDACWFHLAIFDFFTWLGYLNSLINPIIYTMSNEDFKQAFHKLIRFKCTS

[28] = target: B2 bradykinin receptor (Homo sapiens) (UniProt P30411); test: Displacement of [3H]bradykinin from human recombinant B2 receptor at 10 uM after 60 mins by scintillation counting analysis relative to control
B2 bradykinin receptor (Homo sapiens), sequence (P30411 whole entry): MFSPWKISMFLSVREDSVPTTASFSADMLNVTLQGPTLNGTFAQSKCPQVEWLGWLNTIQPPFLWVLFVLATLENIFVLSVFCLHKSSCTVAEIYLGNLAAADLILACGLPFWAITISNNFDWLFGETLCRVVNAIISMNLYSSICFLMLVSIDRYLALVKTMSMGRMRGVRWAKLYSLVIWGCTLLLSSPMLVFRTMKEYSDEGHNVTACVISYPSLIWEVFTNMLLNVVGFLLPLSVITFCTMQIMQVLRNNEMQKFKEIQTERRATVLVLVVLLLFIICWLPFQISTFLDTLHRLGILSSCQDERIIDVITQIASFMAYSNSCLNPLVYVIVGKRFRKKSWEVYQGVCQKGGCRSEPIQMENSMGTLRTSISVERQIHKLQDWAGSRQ

hERG (KCNH2) = hERG (KCNH2) (Homo sapiens, UniProt Q12809); test: Displacement of [3H]Dofetilide from human ERG at 10 uM after 60 mins by scintillation counting analysis relative to control; conditions: probe [3H]Dofetilide, read-out: Activity
hERG (KCNH2), sequence (Q12809 whole entry): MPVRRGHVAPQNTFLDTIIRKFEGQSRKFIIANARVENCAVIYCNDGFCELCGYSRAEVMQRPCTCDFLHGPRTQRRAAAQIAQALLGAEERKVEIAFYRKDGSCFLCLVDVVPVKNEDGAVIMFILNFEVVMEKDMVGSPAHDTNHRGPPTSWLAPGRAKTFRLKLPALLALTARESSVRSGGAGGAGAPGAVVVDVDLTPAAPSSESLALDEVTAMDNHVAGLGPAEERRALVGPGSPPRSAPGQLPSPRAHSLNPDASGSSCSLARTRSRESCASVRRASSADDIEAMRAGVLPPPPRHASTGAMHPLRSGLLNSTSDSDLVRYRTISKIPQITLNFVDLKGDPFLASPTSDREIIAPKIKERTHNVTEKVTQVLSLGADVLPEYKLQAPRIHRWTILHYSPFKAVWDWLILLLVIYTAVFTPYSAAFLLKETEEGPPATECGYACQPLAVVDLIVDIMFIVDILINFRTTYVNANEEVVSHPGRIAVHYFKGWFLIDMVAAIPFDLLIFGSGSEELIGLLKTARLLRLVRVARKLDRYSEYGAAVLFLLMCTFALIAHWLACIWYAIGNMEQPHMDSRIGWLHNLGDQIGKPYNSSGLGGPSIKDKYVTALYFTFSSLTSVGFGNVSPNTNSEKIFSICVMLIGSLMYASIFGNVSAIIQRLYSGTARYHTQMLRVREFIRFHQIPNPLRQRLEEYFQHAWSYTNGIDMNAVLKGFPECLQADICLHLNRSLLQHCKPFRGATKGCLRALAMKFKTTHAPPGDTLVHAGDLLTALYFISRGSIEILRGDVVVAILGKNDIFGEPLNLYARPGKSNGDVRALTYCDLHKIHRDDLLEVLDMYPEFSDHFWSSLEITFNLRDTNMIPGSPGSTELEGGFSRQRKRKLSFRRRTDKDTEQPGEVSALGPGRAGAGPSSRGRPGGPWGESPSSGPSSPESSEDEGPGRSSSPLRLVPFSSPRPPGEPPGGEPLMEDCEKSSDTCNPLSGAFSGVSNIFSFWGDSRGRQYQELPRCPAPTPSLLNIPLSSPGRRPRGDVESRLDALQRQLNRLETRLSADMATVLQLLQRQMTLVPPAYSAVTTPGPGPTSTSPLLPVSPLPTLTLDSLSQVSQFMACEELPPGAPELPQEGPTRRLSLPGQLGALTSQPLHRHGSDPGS

Mus musculus [29] = test: Anti-inflammatory activity in poly(I:C)-induced airway inflammation C57BL/6 mouse model assessed as reduction in mISG54 expression in lung at 10 mg/kg, ip administered 1 day prior to poly(I:C) stimulation and redosed on day 2 followed by poly(I:C) stimulation; format: functional, organism-based; how it was run: as §3

## Cc1cc(/N=N/c2ccc(S(=O)(=O)NC3CCCC3)cc2)c(N)cc1O
[1]
  Activity: 7.4%
Mus musculus [2]
  Activity: Active
[3]
  Activity: -0.1%
Mus musculus [4]
  Activity: Non-Toxic
[5]
  Activity: 17.2%
[6]
  Activity: 15%
[7]
  Activity: -14.2%
[8]
  Activity: 21.9%
[9]
  Activity: 36.9%
[10]
  Activity: -10.1%
[11]
  Activity: 21.6%
Mus musculus [12]
  Activity: Non-Toxic
[13]
  Activity: 17.4%
[14]
  Activity: 8.9%
[15]
  half-life: 49.8 min
[16]
  Vd: 1.12 L/kg
[17]
  Activity: 15%
[18]
  Activity: -2.7%
[19]
  Cmax: 36 ng/mL
[20]
  Activity: -12.9%
Mus musculus [21]
  Activity: Non-Toxic
Rattus norvegicus
  Activity: 8.5%
Mus musculus [22]
  Activity: Active
Mus musculus [23]
  Activity: Active
Mus musculus [24]
  Activity: Non-Toxic
[25]
  inhibition at […], 10 µM: 42%
[26]
  Activity: 59.3%
[27]
  Activity: -9.6%
[28]
  Activity: -2.4%
hERG (KCNH2)
  inhibition at 1 h, 10 µM: 23.6%
Mus musculus [29]
  Activity: Active
